The source of these data is ChEMBL document CHEMBL3627654, “Ring substitution influences oxidative cyclisation and reactive metabolite formation of nordihydroguaiaretic acid analogues” (Bioorg Med Chem, 2015).

Series [1] can be described thus: Drug degradation in phosphate citric acid buffer at pH 7.4 at 37 degC at 0.5 mM by HPLC-UV analysis. The format is physicochemical. Particulars: pH 7.4, 500 µM. An outline of the steps: (§1)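 Aliquots over time quenched to pH 1.5 with HCl, quantified by HPLC against standard curves (peak area ratio to DMPA). k from slope of ln(C/Co) versus time, pseudo-first-order; half-life derived.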

Series [2] can be described thus: Half life of the compound in 0.5M phosphate citric acid buffer at 0.5 mM at pH 7.4 at 37 degC by HPLC-UV analysis. The format is ADME. In a few lines: as §1
Series [3] in a line: Drug degradation in 0.5M phosphate citric acid buffer at 0.5 mM at pH 7.4 at 37 degC by HPLC-UV analysis. In kind it is physicochemical. Particulars: pH 7.4, 500 µM. In a few lines:
as §1

The nature of series [4]: Stability of compound assessed as level of starting material at 37 degC for 6 hrs in presence of 20 fold excess of glutathione. The format is physicochemical. Particulars: read-out: Stability. In a few lines: (§2)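 Substrate and DMPA internal standard, 0.5 mM each, incubated in phosphate–citrate buffer (0.5 M, pH 7.4) at 37 °C for 6 h with or without 20-fold excess glutathione. Samples acidified to pH 1.5 and analysed directly by HPLC and ESI-MS. Relative percentage of starting material, cyclised product and adduct reported.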

Series [5] in a line: Stability of compound in 0.5M phosphate citric acid buffer assessed as autoxidative conversion at 0.1 mM at pH 7.4 at 37 degC for 90 mins by HPLC-UV analysis. The format is physicochemical. Particulars: pH 7.4, 1.5 h, 100 µM. In a few lines:
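Incubated 90 min at 37 °C. Dibenzocyclooctadiene formation monitored by HPLC, with products examined by MS and NMR. NDGA served as positive control.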

Series [6] is described as follows: Stability of compound assessed as level of starting material at 37 degC for 6 hrs in absence of glutathione. The format is physicochemical. Particulars: read-out: Stability. An outline of the steps: as §2
Series [7] can be described thus: Stability of compound assessed as formation of 5,6,7,8-Tetrahydro-dibenzo[a,c]cyclooctene-2,3,10,11-tetraol in phosphate citric acid buffer at pH 7.4 at 37 degC by HPLC-UV analysis. The format is physicochemical. An outline of the steps: (§3)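 Formation rate of the dibenzocyclooctadiene inferred from loss of the parent substrate (0.5 mM, DMPA internal standard) in phosphate–citric acid buffer (0.5 M, pH 7.4) at 37 °C. Aliquots acidified to pH 1.5 with HCl and analysed by HPLC; first-order k from ln(C/Co) versus time, relative rate versus NDGA.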

Series [8] is described as follows: Stability of compound assessed as formation of 5,6,7,8-Tetrahydro-dibenzo[a,c]cyclooctene-2,3,10,11-tetraol in phosphate citric acid buffer at pH 7.4 at 37 degC by HPLC-UV analysis relative to NDGA. In kind it is physicochemical. In a few lines: as §3
Series [9] in a line: Stability of compound in 0.5M phosphate citric acid buffer assessed as drug degradation at 0.5 mM at pH 7.4 at 37 degC for 48 hrs by HPLC-UV analysis. The format is physicochemical. Particulars: read-out: Drug degradation. In a few lines:
as §1

Series [10] in a line: Drug degradation in phosphate citric acid buffer at pH 7.4 at 37 degC by HPLC-UV analysis relative to cNDGA. In kind it is physicochemical. An outline of the steps:
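Cyclised dibenzocyclooctadiene derivative (0.5 mM) with DMPA internal standard incubated in phosphate–citric acid buffer (0.5 M, pH 7.4) at 37 °C; aliquots acidified to pH 1.5 and parent loss followed by HPLC. First-order rate constant from ln(C/Co) versus time, expressed relative to cNDGA.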

The nature of series [11]: Stability of compound assessed as formation of cNDGA in phosphate citric acid buffer at pH 7.4 at 37 degC by HPLC-UV analysis. In kind it is physicochemical. In a few lines: as §3
Series [12] in a line: Dissociation constant, pKa of compound. In kind it is physicochemical.

In series [1], `CC1Cc2cc(O)c(O)cc2-c2cc(O)c(O)cc2CC1C` (centres undefined) yielded a K of 0.47 ×10⁻⁵ /s.
Turning to `Oc1ccc(CCCCc2ccc(O)c(O)c2)cc1O`, the half-life at 500 µM in [2] was 1.47 h. Besides, the K in series [3] amounted to 13.1 ×10⁻⁵ /s; in series [7] it was 8.7 ×10⁻⁵ /s. For the same compound, the remaining at 6 h in series [4] came out at 95.5%; in series [6], 8.52%. In addition, the Drug metabolism entry in series [5] is “metabolite_detected”. In addition, the Ratio in series [8] worked out at 3.1.
`CC(Cc1ccccc1)C(C)Cc1ccc(O)c(O)c1` (centres undefined) showed a half-life at 500 µM in series [2] of 4.22 h. The same compound had a K in [3] of 4.56 ×10⁻⁵ /s. Further, the Drug metabolism entry in series [5] was “metabolite_detected”.
For `COc1cc(CC(C)C(C)Cc2ccccc2)ccc1O` (centres undefined), the half-life at 500 µM in [2] was 5.49 h. The same compound yielded a K in series [3] of 3.5 ×10⁻⁵ /s. In series [5], the Drug metabolism entry is “metabolite_detected”.
For the compound `CC(Cc1cccc(O)c1)C(C)Cc1cccc(O)c1` (centres undefined), the degraded at 48 h, 500 µM in series [9] is below 5%. Also, the Drug metabolism entry in [5] is recorded as “metabolite_detected”.
Compound `COc1ccc(CC(C)C(C)Cc2ccc(OC)c(O)c2)cc1O` (centres undefined) showed a half-life at 500 µM in series [2] of 4.68 h. Further, the K in [3] was determined as 4.11 ×10⁻⁵ /s. In addition, in series [5], the Drug metabolism entry is on record as “metabolite_detected”.
With `Oc1cc2c(cc1O)-c1cc(O)c(O)cc1CCCC2`, the Ratio in [10] was 3.7. In [1], this compound gave a K of 1.75 ×10⁻⁵ /s.
`COc1ccc(CC(C)C(C)Cc2ccc(O)c(O)c2)cc1OC` (centres undefined) showed a half-life at 500 µM in [2] of 4.62 h. For the same compound, the K in series [3] is on record as 4.16 ×10⁻⁵ /s. Also, in series [5], the Drug metabolism result is “metabolite_detected”.
On the same counts, the results for `COc1cc(CC(C)C(C)Cc2ccc(O)c(OC)c2)ccc1O` (centres undefined) [DIHYDROGUAIARETIC ACID] are 6.7 h, 2.87 ×10⁻⁵ /s and “metabolite_detected”.
Regarding `CC(Cc1ccc(O)c(O)c1)C(C)Cc1ccc(O)c(O)c1` (centres undefined) [NORDIHYDROGUAIARETIC ACID], the K is given as 2.78 ×10⁻⁵ /s in series [11] and 4.88 ×10⁻⁵ /s in series [3]. The compound also gave a half-life at 500 µM in series [2] of 3.94 h. In addition, the remaining at 6 h in [4] was 87.1%; in [6], 66.9%. The compound also showed a pKa in series [12] of 9.3. In addition, the Drug metabolism entry in series [5] is recorded as “metabolite_detected”.
